What was measured:
Cytochrome P450 1B1 = target: T1, Cytochrome P450 1B1 (Homo sapiens, UniProt Q16678); assay: Inhibition of human microsomal CYP1B1-dependent ethoxyresorufin-O-deethylase activity by spectrofluorimetric analysis in presence of NADPH regenerating solution
T1 sequence (Q16678 whole entry): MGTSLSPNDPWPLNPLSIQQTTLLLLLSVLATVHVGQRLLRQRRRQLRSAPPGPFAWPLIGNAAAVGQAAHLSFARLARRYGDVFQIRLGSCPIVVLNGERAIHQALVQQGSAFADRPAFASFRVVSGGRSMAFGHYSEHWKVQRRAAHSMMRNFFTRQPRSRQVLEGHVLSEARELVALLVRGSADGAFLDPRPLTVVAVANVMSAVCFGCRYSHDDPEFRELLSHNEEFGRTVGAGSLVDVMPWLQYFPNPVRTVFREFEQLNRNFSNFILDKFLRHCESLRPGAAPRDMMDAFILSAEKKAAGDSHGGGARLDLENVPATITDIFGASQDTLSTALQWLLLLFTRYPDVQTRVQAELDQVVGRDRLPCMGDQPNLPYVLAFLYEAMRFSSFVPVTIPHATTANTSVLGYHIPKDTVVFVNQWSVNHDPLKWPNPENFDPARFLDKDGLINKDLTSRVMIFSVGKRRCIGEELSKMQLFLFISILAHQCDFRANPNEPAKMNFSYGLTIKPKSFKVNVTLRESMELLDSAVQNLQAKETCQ
Procedure, shortened: (§1)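 Microsomal P450 (final 5 nM) in 0.1 M potassium phosphate pH 7.6 with MgCl2 at 37 °C. Substrate final 5 µM: ethoxyresorufin for 1A1/1B1, methoxyresorufin for 1A2. Ki was taken as the x-intercept of Dixon plots (1/v0 vs [I]). Mean ± SD of three independent experiments. Selectivity ratios are ratios of these Ki.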

Cytochrome P450 1A2 [1] = target: T2, Cytochrome P450 1A2 (Homo sapiens, UniProt P05177); assay: Inhibition of CYP1A2-dependent methoxyresorufin-O-demethylase activity in human HepG2 cells at > 10^-6 M preincubated for 24 hrs followed by substrate addition measured at 10, 30, 60 mins by fluorescence assay; assay type: cell-based; conditions: hepg2, 1 h
T2 sequence (P05177 whole entry): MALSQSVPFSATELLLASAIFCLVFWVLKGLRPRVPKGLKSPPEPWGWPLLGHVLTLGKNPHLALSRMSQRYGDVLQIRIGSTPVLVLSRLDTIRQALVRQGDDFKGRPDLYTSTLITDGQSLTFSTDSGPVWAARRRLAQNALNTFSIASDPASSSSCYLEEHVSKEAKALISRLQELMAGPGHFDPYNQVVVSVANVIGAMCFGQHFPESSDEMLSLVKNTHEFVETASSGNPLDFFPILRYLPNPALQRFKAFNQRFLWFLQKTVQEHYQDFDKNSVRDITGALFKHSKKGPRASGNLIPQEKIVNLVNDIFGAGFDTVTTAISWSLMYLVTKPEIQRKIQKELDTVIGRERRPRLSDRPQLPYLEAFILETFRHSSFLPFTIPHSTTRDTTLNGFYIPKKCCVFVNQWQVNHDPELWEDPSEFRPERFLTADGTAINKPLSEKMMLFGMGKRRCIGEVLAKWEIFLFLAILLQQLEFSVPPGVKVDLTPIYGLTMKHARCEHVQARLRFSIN
Procedure, shortened: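 HepG2 cells (DMEM, 10% FBS, 37 °C, 5% CO2), 2 × 10^5 per well, plated overnight. Exposed 24 h to compound at final 10^-4 to 10^-7 M in DMSO. 10^-5 M βNF positive control, DMSO blank. Then washed with PBS and given medium with 5 × 10^-6 M methoxyresorufin. Resorufin fluorescence (ex 535/em 585 nm) read at 10, 30, 60 min. Triplicate, three independent experiments, unpaired t test.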

Cytochrome P450 1A1 = target: T3, Cytochrome P450 1A1 (Homo sapiens, UniProt P04798); assay: Inhibition of human microsomal CYP1A1-dependent ethoxyresorufin-O-deethylase activity by spectrofluorimetric analysis in presence of NADPH regenerating solution
T3 sequence (P04798 whole entry): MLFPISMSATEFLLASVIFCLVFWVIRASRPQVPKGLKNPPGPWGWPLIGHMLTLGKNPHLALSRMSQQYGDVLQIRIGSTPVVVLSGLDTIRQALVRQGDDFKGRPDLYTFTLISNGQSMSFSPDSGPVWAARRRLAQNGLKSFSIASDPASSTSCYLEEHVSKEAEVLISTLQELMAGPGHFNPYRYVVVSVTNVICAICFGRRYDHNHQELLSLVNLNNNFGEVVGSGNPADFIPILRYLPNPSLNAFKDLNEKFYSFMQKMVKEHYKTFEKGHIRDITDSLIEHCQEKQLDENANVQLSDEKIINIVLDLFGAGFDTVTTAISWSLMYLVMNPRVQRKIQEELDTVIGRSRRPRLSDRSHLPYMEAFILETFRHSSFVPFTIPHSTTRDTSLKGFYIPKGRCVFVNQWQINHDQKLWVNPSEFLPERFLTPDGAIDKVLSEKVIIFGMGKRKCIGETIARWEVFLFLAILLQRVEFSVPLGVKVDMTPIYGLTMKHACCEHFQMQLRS
Procedure, shortened: as §1, with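 “1A2. […]” for “1A2.”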

Homo sapiens [2] = species: Homo sapiens; assay: Selectivity ratio of Ki for human microsomal CYP1B1 to Ki for human microsomal CYP1A2
Procedure, shortened: as §1, with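 “1A2. […]” for “1A2.”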

Cytochrome P450 1A2 [3] = target: T2, Cytochrome P450 1A2; assay: Time-dependent inhibition of human microsomal CYP1A2-dependent methoxyresorufin-O-demethylase activity by spectrofluorimetric analysis in presence of NADPH regenerating solution
Procedure, shortened: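 1A2 MROD run with NADPH at 0.0125, 0.025, 0.05 and 0.1 µM inhibitor, product monitored continuously over 6 min. Activity at different times came from first derivatives of product curves, expressed as % of control remaining. KI and limiting kinact were derived from the resulting linear plot.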

Homo sapiens [4] = species: Homo sapiens; assay: Selectivity ratio of Ki for human microsomal CYP1A1 to Ki for human microsomal CYP1A2
Procedure, shortened: as §1, with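 “1A2. […]” for “1A2.”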

[5] = target: T4, Aryl hydrocarbon receptor (Homo sapiens, UniProt P35869); assay: Activation of human AhR expressed in Saccharomyces cerevisiae MYA-3637 assessed as upregulation of cytochrome P450 expression at <10^-6 M by LacZ reporter assay; assay type: ADME
T4 sequence (P35869 whole entry): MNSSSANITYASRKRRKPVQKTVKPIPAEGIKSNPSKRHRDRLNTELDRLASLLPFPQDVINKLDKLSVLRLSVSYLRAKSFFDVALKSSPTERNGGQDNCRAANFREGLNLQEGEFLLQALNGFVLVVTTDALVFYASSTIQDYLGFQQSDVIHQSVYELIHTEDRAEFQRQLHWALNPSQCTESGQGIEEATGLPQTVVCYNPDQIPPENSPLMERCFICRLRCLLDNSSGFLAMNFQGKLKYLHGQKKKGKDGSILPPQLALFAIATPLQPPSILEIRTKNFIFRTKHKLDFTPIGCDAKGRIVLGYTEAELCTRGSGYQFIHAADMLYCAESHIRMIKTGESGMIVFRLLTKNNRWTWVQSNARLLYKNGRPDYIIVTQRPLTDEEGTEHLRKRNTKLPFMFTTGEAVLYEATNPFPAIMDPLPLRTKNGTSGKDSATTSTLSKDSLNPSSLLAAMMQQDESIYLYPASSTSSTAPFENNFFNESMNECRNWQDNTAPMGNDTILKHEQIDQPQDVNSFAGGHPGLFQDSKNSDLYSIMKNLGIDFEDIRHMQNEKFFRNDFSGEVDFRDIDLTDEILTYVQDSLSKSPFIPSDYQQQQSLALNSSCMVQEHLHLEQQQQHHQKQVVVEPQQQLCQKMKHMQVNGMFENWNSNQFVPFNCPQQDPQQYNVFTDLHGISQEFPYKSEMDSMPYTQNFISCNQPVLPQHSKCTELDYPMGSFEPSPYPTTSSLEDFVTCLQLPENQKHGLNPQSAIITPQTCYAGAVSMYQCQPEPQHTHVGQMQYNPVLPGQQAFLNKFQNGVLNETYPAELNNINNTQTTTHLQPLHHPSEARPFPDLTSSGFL
Procedure, shortened: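 Yeast with integrated human AhR (GAL promoter) and lacZ reporter plasmid, grown on tryptophan-free synthetic minimal medium with galactose instead of glucose. Compounds in DMSO (1% v/v final) added to overnight culture in quadruplicate and left until next day. Abs600 read, then lysis buffer with sarcosyl, DTT and ONPG added. Abs405/Abs600 taken as activation. 10^-8 M βNF positive control. At least three repeats.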

HepG2 = assay: Cytotoxicity against human HepG2 cells assessed as cell viability up to 10^-5 M after 72 hrs by MTT assay; assay type: cell-based; conditions: hepg2, 72 h
Cytochrome P450 1A2 [6] = target: T2, Cytochrome P450 1A2; assay: Inhibition of human microsomal CYP1A2-dependent methoxyresorufin-O-demethylase activity by spectrofluorimetric analysis in presence of NADPH regenerating solution; procedure, shortened: as §1

O=c1cc(C(F)(F)F)c2ccc3c(c2o1)C=CCO3
Ki (Cytochrome P450 1B1): 20.4 µM | inhibition (INH) (Cytochrome P450 1A2 [1]): Active | Ki (Cytochrome P450 1A1): 60.6 µM | Ratio Ki (Homo sapiens [2]): 52 | TDI (Cytochrome P450 1A2 [3]): Not Active | Ratio Ki (Homo sapiens [4]): 155 | Activity [5]: Not Active | Activity (HepG2): Non-toxic | Ki (Cytochrome P450 1A2 [6]): 0.39 µM

Reference: ChEMBL document CHEMBL3600302, “A Ligand-Based Drug Design. Discovery of 4-Trifluoromethyl-7,8-pyranocoumarin as a Selective Inhibitor of Human Cytochrome P450 1A2” (J Med Chem, 2015)
